From ChEMBL document CHEMBL3603830, “Synthesis and structure-activity relationship of uracil nucleotide derivatives towards the identification of human P2Y6 receptor antagonists” (Bioorg Med Chem, 2015)
Active and inactive are the calls of the source. The rule behind the calls is not given here.

Columns and labels:
[1] = target: T1, P2Y purinoceptor 6 (Homo sapiens, UniProt Q15077); assay: Antagonist activity at human recombinant P2Y6 receptor expressed in human 1321N1 cells assessed as inhibition of UDP-induced increase in intracellular calcium level at 30 uM incubated for 2 mins prior to UDP induction by fluo-4 dye-based spectrofluorometric analysis; format: functional, cell-based
T1 sequence (Q15077 whole entry): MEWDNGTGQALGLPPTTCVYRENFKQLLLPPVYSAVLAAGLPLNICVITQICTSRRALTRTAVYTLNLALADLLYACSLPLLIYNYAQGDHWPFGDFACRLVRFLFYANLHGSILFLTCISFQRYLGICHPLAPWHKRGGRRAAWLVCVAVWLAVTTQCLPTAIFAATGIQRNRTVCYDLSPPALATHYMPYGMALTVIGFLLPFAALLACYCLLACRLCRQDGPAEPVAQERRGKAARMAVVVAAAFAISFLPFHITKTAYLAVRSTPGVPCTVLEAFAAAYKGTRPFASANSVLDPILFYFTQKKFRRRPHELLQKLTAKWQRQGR
Summary of the method: (§1)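 hP2Y6-R-expressing 1321N1 cells, Fluo-4/AM-loaded (1 µM, 25 min, 37 °C, then 25 min de-esterification) in HBSS with Ca2+/Mg2+, stirred in a cuvette with fluorescence at 488/520 nm. Analogue given 2 min before 1 µM UDP stimulation. Calcium calculated from Triton X-100/EDTA calibration. Two experiments in duplicate, mean ± SEM; one-way ANOVA against vehicle control.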

[2] = target: T1, P2Y purinoceptor 6; assay: Agonist activity at human recombinant P2Y6 receptor expressed in human 1321N1 cells assessed as increase in intracellular calcium level at >100 uM by fluo-4 dye-based spectrofluorometric analysis; format: functional, cell-based
Summary of the method: (§2)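 1321N1 cells stably expressing recombinant hP2Y6-R were trypsin/EDTA-detached, loaded with 1 µM Fluo-4/AM in HBSS (Ca2+/Mg2+) for 25 min at 37 °C, then held 25 min at 37 °C for de-esterification. Stirred cuvette suspension read at ex 488/em 520 nm after compound addition, with UDP as control. Fmax/Fmin set with 0.1% Triton X-100 then 50 mM EDTA; [Ca2+] = Kd(F−Fmin)/(Fmax−F).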

[3] = target: T1, P2Y purinoceptor 6; assay: Antagonist activity at human recombinant P2Y6 receptor expressed in human 1321N1 cells assessed as inhibition of UDP-induced increase in intracellular calcium level at 100 uM incubated for 2 mins prior to UDP induction by fluo-4 dye-based spectrofluorometric analysis; format: functional, cell-based; summary of the method: as §1
[4] = target: T1, P2Y purinoceptor 6; assay: Agonist activity at human recombinant P2Y6 receptor expressed in human 1321N1 cells assessed as increase in intracellular calcium level by fluo-4 dye-based spectrofluorometric analysis; format: functional, cell-based; summary of the method: as §2
[5] = target: T1, P2Y purinoceptor 6; assay: Agonist activity at human recombinant P2Y6 receptor expressed in human 1321N1 cells assessed as increase in intracellular calcium level at 10 uM by fluo-4 dye-based spectrofluorometric analysis relative to UDP-treated control; format: functional, cell-based; summary of the method: as §2
[6] = target: T2, NPP1 (ectonucleotide pyrophosphatase/phosphodiesterase family member 1) (Homo sapiens, UniProt P22413); assay: Drug metabolism assessed as human NPP1-mediated compound hydrolysis at 100 uM after 2 hrs by HPLC analysis relative to UDP-treated control; format: ADME; settings: human NPP1 enzyme, read-out: Drug metabolism
T2 sequence (P22413 whole entry): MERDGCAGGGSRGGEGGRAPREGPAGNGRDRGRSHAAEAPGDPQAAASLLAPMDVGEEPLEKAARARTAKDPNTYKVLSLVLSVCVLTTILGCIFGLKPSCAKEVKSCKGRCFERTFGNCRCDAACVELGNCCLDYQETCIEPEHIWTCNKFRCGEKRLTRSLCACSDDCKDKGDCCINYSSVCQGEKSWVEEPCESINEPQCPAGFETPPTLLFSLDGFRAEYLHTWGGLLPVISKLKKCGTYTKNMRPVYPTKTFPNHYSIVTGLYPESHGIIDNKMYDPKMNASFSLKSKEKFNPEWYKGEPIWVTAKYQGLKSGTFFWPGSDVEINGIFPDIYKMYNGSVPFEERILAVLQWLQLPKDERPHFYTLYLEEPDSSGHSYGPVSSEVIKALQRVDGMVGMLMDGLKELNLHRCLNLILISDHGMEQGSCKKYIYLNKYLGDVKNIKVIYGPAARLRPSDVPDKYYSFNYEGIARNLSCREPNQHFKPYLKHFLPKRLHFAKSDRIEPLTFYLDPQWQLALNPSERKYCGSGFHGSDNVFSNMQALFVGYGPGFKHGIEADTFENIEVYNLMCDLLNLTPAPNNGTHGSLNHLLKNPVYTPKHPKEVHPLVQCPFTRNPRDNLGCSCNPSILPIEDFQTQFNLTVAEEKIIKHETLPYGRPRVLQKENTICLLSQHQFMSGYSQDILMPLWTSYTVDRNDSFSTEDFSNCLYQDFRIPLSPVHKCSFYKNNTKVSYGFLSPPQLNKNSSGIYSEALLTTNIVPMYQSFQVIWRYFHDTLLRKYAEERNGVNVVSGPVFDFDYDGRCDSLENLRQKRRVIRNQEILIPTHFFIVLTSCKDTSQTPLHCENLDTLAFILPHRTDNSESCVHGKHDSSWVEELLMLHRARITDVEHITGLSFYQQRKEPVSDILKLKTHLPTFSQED
Summary of the method: (§3)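 Compound at 100 µM incubated at 37 °C with hNPP1 for 2 h or hNPP3 for 3 h, in buffer of 1 mM CaCl2, 200 mM NaCl, 10 mM KCl and 100 mM Tris, pH 8.5. Quenched with perchloric acid, neutralized to pH 7 with KOH, then C18 HPLC with isocratic TEAA (pH 7)/CH3CN. Degradation taken from the nucleoside monophosphate peak area minus control, relative to 100% UDP hydrolysis.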

[7] = target: T3, Ectonucleotide pyrophosphatase/phosphodiesterase family member 1 (Homo sapiens) (UniProt P22413); assay: Inhibition of human NPP1-mediated UDP hydrolysis at 100 uM after 2 hrs relative to UDP-treated control
T3 sequence (whole entry): T2 sequence (P22413 whole entry)
Summary of the method: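 21.44 µg hNPP1 extract pre-incubated 3 min at 37 °C in 1 mM CaCl2, 140 mM NaCl, 5 mM KCl and 50 mM Tris, pH 8.5. Reaction started with compound and UDP, each 100 µM final. Stopped after 2 h with ice-cold perchloric acid, neutralized with KOH, then HPLC. Compared with UDP-only reference samples. Mean ± S.D. of three experiments.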

[8] = target: T1, P2Y purinoceptor 6; assay: Agonist activity at human recombinant P2Y6 receptor expressed in human 1321N1 cells assessed as induction of calcium release at 100 uM by fluo-4 dye-based spectrofluorometric analysis; format: functional, cell-based
Summary of the method: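 1321N1 astrocytoma cells stably expressing recombinant hP2Y6-R, trypsin/EDTA-detached, loaded with 1 µM Fluo-4/AM in HBSS (Ca2+/Mg2+) for 25 min at 37 °C, then de-esterified 25 min. Stirred suspension in a quartz cuvette, excitation 488 nm and emission 520 nm. Compound added, with UDP as control. Fmax from 0.1% Triton X-100 and Fmin from 50 mM EDTA; [Ca2+]i = Kd(F−Fmin)/(Fmax−F). Two experiments in duplicate.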

[9] = target: T4, Ectonucleotide pyrophosphatase/phosphodiesterase family member 3 (Homo sapiens) (UniProt O14638); assay: Inhibition of human NPP3-mediated UDP hydrolysis at 100 uM after 3 hrs relative to UDP-treated control
T4 sequence (whole entry): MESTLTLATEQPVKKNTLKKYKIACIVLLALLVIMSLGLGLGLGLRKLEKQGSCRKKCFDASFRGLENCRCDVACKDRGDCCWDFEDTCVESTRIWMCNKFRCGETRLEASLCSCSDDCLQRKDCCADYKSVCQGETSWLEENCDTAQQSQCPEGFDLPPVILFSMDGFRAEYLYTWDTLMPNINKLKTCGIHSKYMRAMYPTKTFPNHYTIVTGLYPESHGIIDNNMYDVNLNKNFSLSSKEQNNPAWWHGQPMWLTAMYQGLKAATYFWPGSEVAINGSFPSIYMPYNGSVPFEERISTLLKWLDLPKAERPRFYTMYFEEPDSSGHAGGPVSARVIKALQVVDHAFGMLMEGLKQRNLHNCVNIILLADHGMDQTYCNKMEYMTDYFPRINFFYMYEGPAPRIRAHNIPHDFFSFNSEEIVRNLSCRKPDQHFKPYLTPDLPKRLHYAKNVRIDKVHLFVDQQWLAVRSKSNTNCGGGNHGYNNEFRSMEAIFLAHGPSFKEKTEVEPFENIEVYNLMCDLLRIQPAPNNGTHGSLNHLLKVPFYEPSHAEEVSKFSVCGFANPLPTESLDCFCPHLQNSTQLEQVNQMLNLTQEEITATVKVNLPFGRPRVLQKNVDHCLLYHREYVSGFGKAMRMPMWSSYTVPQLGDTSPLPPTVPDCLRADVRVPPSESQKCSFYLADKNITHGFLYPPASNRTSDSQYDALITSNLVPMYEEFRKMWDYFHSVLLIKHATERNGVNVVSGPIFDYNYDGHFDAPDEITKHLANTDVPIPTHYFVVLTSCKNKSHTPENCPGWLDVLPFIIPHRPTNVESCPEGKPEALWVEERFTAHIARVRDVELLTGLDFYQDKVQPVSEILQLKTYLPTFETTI

[10] = target: T5, NPP3 (ectonucleotide pyrophosphatase/phosphodiesterase family member 3) (Homo sapiens, UniProt O14638); assay: Drug metabolism assessed as human NPP3-mediated compound hydrolysis at 100 uM after 3 hrs by HPLC analysis relative to UDP-treated control; format: ADME; settings: human NPP3 enzyme, read-out: Drug metabolism; summary of the method: as §3
T5 sequence (O14638 whole entry): T4 sequence (whole entry)

[11] = target: T1, P2Y purinoceptor 6; assay: Agonist activity at human recombinant P2Y6 receptor expressed in human 1321N1 cells assessed as increase in intracellular calcium level at 100 uM by fluo-4 dye-based spectrofluorometric analysis relative to UDP-treated control; format: functional, cell-based; summary of the method: as §2

Row | SMILES | inhibition [1] | inhibition [3] | Activity [4] | also measured
1 | O=c1[nH]c(=O)n([C@H]2C[C@H](O)[C@@H](COP(=O)(O)C(Cl)(Cl)P(=O)(O)O)O2)cc1F | inactive |  |  | Activity [2]: inactive
2 | CC(C)c1cn([C@@H]2O[C@H](COP(=O)(O)CP(=O)(O)O)[C@@H](O)[C@H]2O)c(=O)[nH]c1=O |  | 24% | inactive | 
3 | O=c1[nH]c(=O)n([C@@H]2O[C@H](COP(=O)(O)C(Cl)(Cl)P(=O)(O)O)[C@@H](O)[C@H]2O)cc1F | inactive |  | Active | 
4 | COc1cn([C@@H]2O[C@H](COP(=O)(O)CP(=O)(O)O)[C@@H](O)[C@H]2O)c(=O)[nH]c1=O |  |  |  | Activity [5]: 27%
5 | O=c1[nH]c(=O)n([C@@H]2O[C@H](COP(=O)(O)CP(=O)(O)O)[C@@H](O)[C@H]2O)cc1F |  |  | Active | 
6 | O=c1ccn([C@@H]2O[C@H](COP(=O)(O)CS(=O)(=O)O)[C@@H](O)[C@H]2O)c(=O)[nH]1 |  | inactive |  | metabolised at 2 h, 100 µM [6]: 9.5%; inhibition [7]: 26.7%; Activity [8]: inactive; inhibition [9]: 12.2%; metabolised at 3 h, 100 µM [10]: 13.5%
7 | O=c1[nH]c(=O)n([C@@H]2O[C@H](COP(=O)(O)CP(=O)(O)O)[C@@H](O)[C@H]2O)cc1-c1ccccc1 |  | inactive | inactive | 
8 | COc1cn([C@@H]2O[C@H](COP(=O)(O)C(F)(F)P(=O)(O)O)[C@@H](O)[C@H]2O)c(=O)[nH]c1=O | inactive | 40% | Active | Activity [2]: Active
9 | Cn1c(=O)ccn([C@@H]2O[C@H](COP(=O)(O)CP(=O)(O)O)[C@@H](O)[C@H]2O)c1=O |  | inactive | inactive | 
10 | COc1cn([C@@H]2O[C@H](COP(=O)(O)C(Cl)(Cl)P(=O)(O)O)[C@@H](O)[C@H]2O)c(=O)[nH]c1=O | inactive | Active | Active | 
11 | O=c1[nH]c(=O)n([C@H]2C[C@H](O)[C@@H](COP(=O)(O)CP(=O)(O)O)O2)cc1F | inactive |  |  | Activity [2]: Active
12 | Cc1cn([C@@H]2O[C@H](COP(=O)(O)CP(=O)(O)O)[C@@H](O)[C@H]2O)c(=O)[nH]c1=O |  |  |  | Activity [11]: 60%
13 | O=c1[nH]c(=O)n([C@@H]2O[C@H](COP(=O)(O)OS(=O)(=O)O)[C@@H](O)[C@H]2O)cc1F |  |  |  | metabolised at 2 h, 100 µM [6]: 18.9%; metabolised at 3 h, 100 µM [10]: 44.4%
14 | O=c1[nH]c(=O)n([C@H]2C[C@H](OP(=O)(O)O)[C@@H](COP(=O)(O)O)O2)cc1F | inactive |  |  | Activity [2]: Active
15 | O=c1[nH]c(=O)n([C@H]2C[C@H](O)[C@@H](COP(=O)(O)C(F)(F)P(=O)(O)O)O2)cc1F | inactive |  |  | Activity [2]: inactive
16 | O=c1[nH]c(=O)n([C@@H]2O[C@H](COP(=O)(O)C(F)(F)P(=O)(O)O)[C@@H](O)[C@H]2O)cc1F | inactive | Active | Active | 
17 | COc1cn([C@@H]2O[C@H](COP(=O)(O)CS(=O)(=O)O)[C@@H](O)[C@H]2O)c(=O)[nH]c1=O |  | inactive |  | metabolised at 2 h, 100 µM [6]: 21.6%; inhibition [7]: 48.4%; Activity [8]: inactive; inhibition [9]: 10.5%; metabolised at 3 h, 100 µM [10]: 11%
